High-throughput results from PubChem BioAssay.
CXCR6 block = CXCR6 (human) receptor inhibition; O00574; actives 0.36% (n = 360,000); AID 602244; CHO-K1 PathHunter CXCR6 beta-arrestin, luminescence; inhibition, % at 20 µM; in the data active means inhibition above about 34%, passing the limit was not always enough;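 further: antagonist mode with CXCL16 agonist at 10 nM final; 0% = 10 nM CXCL16 with DMSO and 100% = unstimulated wells without agonist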
EBI2 block = antagonists of human EBI2 receptor. actives 0.81% (n = 360,000). P32249. EBI2 beta-arrestin recruitment, luminescence, 7a,25-OHC stimulated. inhibition, % at 5 µM; in the data active means inhibition above about 38%;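 further: enzyme fragment complementation signal reports receptor beta-arrestin coupling in cells; 0% = agonist plus DMSO wells and 100% = wells without agonist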
B2AR ag = agonists of human beta-2 adrenergic receptor inducing internalization | P07550 | Am2.2-beta2AR cells, FAP receptor internalization, flow cytometry | response, % (concentration not given with the values) | actives 0.43% (n = 340,000) | AID 504454;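 active means response above a set limit, near 3 SD of response in nonfluorescent compounds, cut at about 42% in these data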
CCR6 antag = antagonists of human CCR6 receptor. AID 493098. actives 0.49% (n = 340,000). inhibition, % at 20 µM. CHO-K1 CCR6 PathHunter beta-arrestin, luminescence, CCL20-stimulated;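 active means compounds whose inhibition of the agonist-driven luminescence signal at 20 µM reaches about 50%, limit read from the data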;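 further: cells stimulated with CCL20 at 14 nM final; plate controls were DMSO with CCL20 for no effect and DMSO without agonist for full effect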
Target sequence (P51684 whole entry, looked up): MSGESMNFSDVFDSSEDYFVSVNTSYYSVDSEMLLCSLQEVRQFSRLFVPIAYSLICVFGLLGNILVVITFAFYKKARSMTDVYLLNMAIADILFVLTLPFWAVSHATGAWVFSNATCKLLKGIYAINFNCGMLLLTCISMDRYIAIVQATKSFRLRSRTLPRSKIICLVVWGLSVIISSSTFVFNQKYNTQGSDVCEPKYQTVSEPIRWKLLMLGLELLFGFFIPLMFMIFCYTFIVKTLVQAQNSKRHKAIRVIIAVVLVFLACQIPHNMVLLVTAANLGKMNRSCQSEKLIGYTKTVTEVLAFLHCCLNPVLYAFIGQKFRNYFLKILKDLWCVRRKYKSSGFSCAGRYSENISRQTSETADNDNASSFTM
APJ antagonist = APJ receptor antagonism. P35414. CHO-K1 APJ beta-arrestin complementation, luminescence. inhibition, % at 20 µM. actives 0.32% (n = 330,000);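 active means inhibition above about 40% at 20 µM, limit read from the data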;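 further: cells challenged with 10 nM apelin-13 agonist together with compound; plate controls were apelin-13 plus DMSO wells for no effect and DMSO wells lacking apelin-13 for full effect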
APJ ag = activates the human apelin receptor APJ; P35414; activation, % at 20 µM; CHO-K1 APJ PathHunter beta-arrestin, luminescence; 0% DMSO wells, 100% apelin; actives 0.11% (n = 330,000);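 active means activation more than six SD over the plate average, tested at 20 µM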;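 further: 0% = DMSO alone and 100% = apelin-13 at 10 nM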
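system = engineered CHO-K1 APJ arrestin reporter cells | input = 1000 cells per well | timing = overnight seeding, 90 min compound at 25 °C, 1 h detection | measured by = enzyme-fragment complementation luminescence | read-out = beta-arrestin recruitment to APJ as agonist activity, luminescent signal | control set = negative DMSO alone, positive Apelin-13 at 10 nM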
APJ ag conf = confirmation of human APJ apelin receptor agonists; shares compounds with APJ ag; AID 2764; CHO-K1 APJ PathHunter beta-arrestin, luminescence; actives 10% (n = 310); activation, % at 20 µM;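 active means activation above 40%, taking the highest of four retests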;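 further: plate controls were DMSO wells for no effect and apelin-13 at 10 nM for full effect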
APJ antag conf = confirmation of human APJ apelin receptor antagonists; APJ beta-arrestin recruitment, luminescence, antagonist mode; inhibition, % at 20 µM; actives 66% (n = 950); shares compounds with APJ antagonist; in the data active means inhibition above about 50%
Beta2AR ag CP1 = activates human beta-2 adrenergic receptor; percent response (surface receptor), % at 10 µM; shares compounds with B2AR ag; actives 25% (n = 1,100); Am2.2-beta2AR cells, FAP surface receptor, flow cytometry; active compounds read low;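 active means surface receptor percent response at or below 58%, roughly 3 SD from nonfluorescent compounds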
B2AR FAP counter = counter-screen for beta-2AR agonists: fluorescence in Am2.2 cells. shares compounds with B2AR ag. FAP fluorogen flow cytometry, fluorescence counterscreen; active compounds read low. calls only at 10 µM. 1,100 tested, under 10 active;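 active means percent response below a set limit in fluorescence channel 1 and below 50% in channel 8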
Active calls of the source: *; i = inactive; nt = no result given; + = active, no number. Sampled rows, rich in hits. Any-hit rate of the full collection: about 1.8%.

SMILES	CXCR6 block	EBI2 block	B2AR ag	CCR6 antag	APJ antagonist	APJ ag	APJ antag conf	Beta2AR ag CP1	B2AR FAP counter	others
CC(C)CCn1c(N)c(C(=O)OCC2CCCO2)c2nc3ccccc3nc21 (stereo not drawn)	23	7	-8	14	50*	-4	53*	nt	nt
CSc1nc(N2CCN(C)CC2)c2ccccc2n1	7	-2	18	6	22	-3	nt	nt	nt
CC1CCCN(CC(=O)c2ccc(Cl)c(Cl)c2)C1 (stereo not drawn)	66*	16	5	101*	122*	-15	158*	nt	nt
CCCCn1c(N)c(C(=O)NCc2cccs2)c2nc3ccccc3nc21	1	15	1	6	49*	-9	6	nt	nt
Brc1ccc2c(c1)C(OC1CN3CCC1CC3)c1ccccc1CS2 (stereo not drawn)	-4	4	50*	16	13	-2	nt	77	i
CCN(CC)P(c1n(C)cc[n+]1C)N(CC)CC	10	-3	1	7	-1	-1	nt	nt	nt
CCCCCN1C(=O)c2ccccc2[C@@]2(C(=O)OCC)Cc3cc(OC)ccc3[C@@H]12	6	9	nt	nt	nt	nt	nt	nt	nt
CCNCC(O)c1cccc(O)c1 (stereo not drawn)	7	7	-7	-1	10	7	nt	106	i
O=C1CC2OCC=C3CN4CCC56c7ccccc7N1C5C2C3CC46O (stereo not drawn)	0	1	nt	nt	nt	nt	nt	nt	nt
CC(=O)OC(C)(C)/C=C/C(=O)[C@](C)(O)[C@H]1[C@H](O)C[C@@]2(C)[C@@H]3CC=C4[C@H](C[C@H](O)C(=O)C4(C)C)[C@]3(C)C(=O)C[C@]12C	12	-76	68*	31	nt	nt	nt	nt	nt
CCn1c(O)c(N=Nc2cccc(S(=O)(=O)N3CCOCC3)c2)c(=O)n(CC)c1=S	3	12	4	24	20	-5	nt	nt	nt
COc1cc(C=C2C(=O)NC(=O)NC2=O)ccc1OCc1ccc([N+](=O)[O-])cc1	2	2	-3	1	nt	nt	nt	nt	nt
CCCCCCn1c(O)c(C=Nc2c(C)n(C)n(-c3ccccc3)c2=O)c(=O)[nH]c1=O	4	-9	48*	0	-3	-2	nt	48*	i
COc1ccc(CC2NCC(O)C2OC(C)=O)cc1 (stereo not drawn)	6	24	110*	-4	nt	nt	nt	20*	+
CCn1c(O)c(N=Nc2ccc(S(=O)(=O)N3CCOCC3)cc2)c(=O)n(CC)c1=S	23	18	13	29	56*	-5	55*	nt	nt
CC(NCc1ccccc1Cl)C(O)c1ccccc1 (stereo not drawn)	-5	-2	0	7	20	-2	nt	112	i
CCN1/C(=C\C=C\C2=[N+](CC)c3ccccc3C2(C)C)C(C)(C)c2ccccc21	63*	6	-566	61*	54*	-18	106*	nt	nt
CC(NCc1ccc(Cl)c(Cl)c1)C(O)c1ccccc1 (stereo not drawn)	2	6	4	2	-11	1	nt	85	i
COc1ccc(OC)c2c1CCC1NCCOC21 (stereo not drawn)	-2	-6	1	3	-17	0	nt	110	i
CC(NCc1ccccc1C(F)(F)F)C(O)c1ccccc1 (stereo not drawn)	-10	-2	-2	4	-8	-3	nt	102	i
CCC1C2CC3C4N(C)c5ccccc5C45CC(C2C5O)N3C1O (stereo not drawn)	-2	10	nt	nt	nt	nt	nt	nt	nt
CCCCOCCCn1c(N)c(C(=O)OCCOC)c2nc3ccccc3nc21	14	5	6	1	59*	-20	-13	nt	nt
O=C(c1cc(C(=O)NCc2ccccc2)c(=O)n(Cc2ccccc2)c1)c1cc(Br)ccc1O	-8	21	9	27	4	1	nt	nt	nt
CCCCCn1c(N)c(C(=O)NCc2cccs2)c2nc3ccccc3nc21	nt	nt	nt	12	45*	-7	47	nt	nt
CCCCn1c(NS(=O)(=O)c2ccc(C)cc2)c(C(=O)OCC)c2nc3ccccc3nc21	-3	4	3	59*	65*	-14	-4	nt	nt
SMILES	CXCR6 block	EBI2 block	B2AR ag	CCR6 antag	APJ antagonist	APJ ag	APJ antag conf	Beta2AR ag CP1	B2AR FAP counter	others
COC(=O)C1=C(c2cccc(C#N)c2)C[C@@H]2CC[C@H]1N2C(=O)NC1CC1	0	2	1	-8	2	-5	nt	nt	nt
CCOP(=O)(CCP(=O)(OCC)OCC)OCC.C[CH2][Sn]([Cl])([Cl])[CH2]C	-2	-20	-18	13	nt	nt	nt	nt	nt
CCC(=O)Nc1ccc(Cl)c(Cl)c1	-11	1	-4	6	nt	nt	nt	nt	nt
CCOc1cc(CNC(C)C(O)c2ccccc2)cc(Cl)c1OCC (stereo not drawn)	0	2	0	-15	-23	-2	nt	112	i
CC(C)C(O)(C(=O)OCC1=CCN2CCC(O)C12)C(C)O (stereo not drawn)	7	1	nt	nt	nt	nt	nt	nt	nt
CCCCn1c(NC(=O)c2ccco2)c(C(=O)OCC)c2nc3ccccc3nc21	21	18	2	58*	64*	-22	55*	nt	nt
CC12CCCCC1=NC(c1ccc(Br)cc1)N2O (stereo not drawn)	34	-6	1	55*	51*	-12	39	nt	nt
CCCCn1c(N)c(C(=O)OCCOC)c2nc3ccccc3nc21	7	8	3	19	31	-9	nt	nt	nt
Cc1ccc(CN2CCCC(C(=O)c3sccc3C)C2)o1 (stereo not drawn)	-6	-8	2	19	13	-2	nt	nt	nt
CCOC(=O)[C@]12Cc3cc(OC)ccc3[C@H]1N(C1CCCCC1)C(=O)c1cc(OC)ccc12	6	3	nt	nt	nt	nt	nt	nt	nt
COC(=O)C1=C(c2ccccc2OCc2ccccc2)C[C@@H]2CC[C@H]1N2C(=O)NCc1ccc(N(C)C)cc1	10	5	-2	17	5	-2	nt	nt	nt
C=C1C(=O)O[C@@H]2C[C@@H](C)[C@@H]3C=CC(=O)[C@@]3(C)[C@@H](O)[C@H]12	31	57*	40	45	47*	-9	69*	nt	nt
CC(C)n1c(O)c(C2c3cc(Cl)ccc3Oc3[nH]c(=O)n(C(C)C)c(=O)c32)c(=O)[nH]c1=O (stereo not drawn)	20	4	59*	47	nt	nt	nt	48*	+
c1ccc2c(c1)[IH]c1ccccc1-2	-17	-23	13	-9	nt	nt	nt	nt	nt
